Paper PMC7747014 (Journal of medicinal chemistry, 2015)
Structures can show the parent of a compound that is named as a salt. Where two headings read alike, the source gives them in different places. Values belong to the compound of their own block, whether it stands above or below them.

Assays:
Human recombinant Top1 [1] = target: T1, Human recombinant Top1 (Homo sapiens, UniProt P11387); experiment: Top1-mediated DNA cleavage assay; assay type: biochemical; conditions: graded relative to 1 μM camptothecin
T1 sequence (P11387 1-765): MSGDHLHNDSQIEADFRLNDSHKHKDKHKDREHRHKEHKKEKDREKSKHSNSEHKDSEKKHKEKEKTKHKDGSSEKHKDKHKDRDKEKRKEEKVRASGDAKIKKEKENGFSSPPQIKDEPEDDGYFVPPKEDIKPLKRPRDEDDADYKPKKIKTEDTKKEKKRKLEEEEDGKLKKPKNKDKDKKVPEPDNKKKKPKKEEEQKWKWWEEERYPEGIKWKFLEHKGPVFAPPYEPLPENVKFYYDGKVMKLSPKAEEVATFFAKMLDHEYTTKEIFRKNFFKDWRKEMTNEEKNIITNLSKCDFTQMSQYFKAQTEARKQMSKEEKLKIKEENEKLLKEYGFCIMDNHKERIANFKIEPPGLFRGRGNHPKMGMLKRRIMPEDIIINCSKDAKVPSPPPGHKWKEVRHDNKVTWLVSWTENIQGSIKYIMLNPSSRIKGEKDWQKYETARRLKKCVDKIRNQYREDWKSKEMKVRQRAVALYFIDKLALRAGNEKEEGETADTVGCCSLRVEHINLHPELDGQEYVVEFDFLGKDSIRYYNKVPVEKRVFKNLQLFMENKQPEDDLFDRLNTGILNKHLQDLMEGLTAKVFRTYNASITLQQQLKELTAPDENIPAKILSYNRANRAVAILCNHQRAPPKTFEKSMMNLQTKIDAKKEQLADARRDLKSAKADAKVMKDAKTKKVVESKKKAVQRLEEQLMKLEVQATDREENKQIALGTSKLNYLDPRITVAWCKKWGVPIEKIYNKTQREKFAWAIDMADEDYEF

recombinant TDP1 = recombinant TDP1 (Homo sapiens, UniProt Q9NUW8); experiment: Gel-based assay measuring the inhibition of recombinant TDP1; assay type: biochemical; conditions: for IC50: read-out: TDP1 inhibition, semiquantitative IC50 scale
Chain of recombinant TDP1 (Q9NUW8 whole entry): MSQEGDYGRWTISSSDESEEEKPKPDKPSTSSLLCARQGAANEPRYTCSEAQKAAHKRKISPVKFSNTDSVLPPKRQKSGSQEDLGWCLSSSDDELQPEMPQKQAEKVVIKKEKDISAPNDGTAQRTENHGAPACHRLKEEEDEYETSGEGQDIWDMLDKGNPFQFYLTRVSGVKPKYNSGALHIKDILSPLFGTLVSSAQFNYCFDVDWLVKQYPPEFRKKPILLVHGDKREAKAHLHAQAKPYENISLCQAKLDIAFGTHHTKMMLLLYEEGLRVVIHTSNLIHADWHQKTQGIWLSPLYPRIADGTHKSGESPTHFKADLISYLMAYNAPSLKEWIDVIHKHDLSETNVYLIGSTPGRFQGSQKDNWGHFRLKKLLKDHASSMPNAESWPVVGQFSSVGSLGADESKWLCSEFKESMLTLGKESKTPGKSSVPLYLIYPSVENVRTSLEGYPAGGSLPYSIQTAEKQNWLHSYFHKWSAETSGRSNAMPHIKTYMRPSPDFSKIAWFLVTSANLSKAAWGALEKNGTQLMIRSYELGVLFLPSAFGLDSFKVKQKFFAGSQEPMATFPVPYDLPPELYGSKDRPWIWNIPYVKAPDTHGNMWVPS

[2] = system: 60 common human cancer cell lines (NCI-60); experiment: NCI-60 five-dose screen, mean-graph midpoint; assay type: cell-based
Summary of the method: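 NCI-DTP screen across 60 human cancer cell lines. One-dose prescreen at 10 μM; compounds passing the cutoff went to five concentrations, 100 μM to 10 nM. GI50 per cell line interpolated from five-dose data.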

Human recombinant Top1 [3] = target: T1, Human recombinant Top1; conditions: graded relative to 1 μM camptothecin; cited from earlier work
[4] = system: 60 common human cancer cell lines (NCI-60); conditions: cited from earlier work
lung HOP-62 = conditions: read-out: cytotoxicity (GI50 in μM) lung HOP-62; cited from earlier work
colon HCT-116 = conditions: read-out: cytotoxicity (GI50 in μM) colon HCT-116; cited from earlier work
CNS SF-539 = conditions: read-out: cytotoxicity (GI50 in μM) CNS SF-539; cited from earlier work
melanoma UACC-62 = conditions: read-out: cytotoxicity (GI50 in μM) melanoma UACC-62; cited from earlier work
ovarian OVACAR-3 = conditions: read-out: cytotoxicity (GI50 in μM) ovarian OVACAR-3; cited from earlier work
renal SN12C = conditions: read-out: cytotoxicity (GI50 in μM) renal SN12C; cited from earlier work
prostate DU-145 = conditions: read-out: cytotoxicity (GI50 in μM) prostate DU-145; cited from earlier work
breast MCF7 = conditions: read-out: cytotoxicity (GI50 in μM) breast MCF7; cited from earlier work
[5] = Homo sapiens, 60 cell, read-out: MGM
[6] = read-out: MGM values, range over the named series
[7] = read-out: MGM values, range over the named compounds

Compound: O=C1c2c(O)cccc2-c2c1c1ccc([N+](=O)[O-])cc1c(=O)n2CCCn1ccnc1 [Compound 60, 6-(3-(1H-Imidazol-1-yl)propyl)-10-hydroxy-3-nitro-5H-indeno-[1,2-c]isoquinoline-5,11(6H)-dione Hydrobromide]
- GI50 [2, 6]: 234 to 3550 nM

Compound: COc1cc2c(cc1O)C(=O)c1c-2n(CCCN2CCOCC2)c(=O)c2cc([N+](=O)[O-])ccc12 [Compound 21, 9-Hydroxy-8-methoxy-6-(3-morpholinopropyl)-3-nitro-5H-indeno[1,2-c]isoquinoline-5,11(6H)-dione Hydrobromide]
- GI50 [2, 6]: 16 to 21 nM

Compound: O=C1c2ccc(O)cc2-c2c1c1ccc([N+](=O)[O-])cc1c(=O)n2CCCn1ccnc1 [Compound 59, 6-(3-(1H-Imidazol-1-yl)propyl)-8-hydroxy-3-nitro-5H-indeno[1,2-c]isoquinoline-5,11(6H)-dione Hydrobromide]
- GI50 [2, 6]: 56 to 407 nM

Compound: O=C1c2c(O)cccc2-c2c1c1ccc([N+](=O)[O-])cc1c(=O)n2CCCN1CCOCC1 [Compound 56, 10-(Hydroxy)-6-(3-morpholinopropyl)-3-nitro-5H-indeno[1,2-c]-isoquinoline-5,11(6H)-dione]
- GI50 [2, 5]: 3500 nM
- GI50 [2, 6]: 234 to 3550 nM

Compound: COc1cc2c(cc1O)C(=O)c1c-2n(CCCN2CCOCC2)c(=O)c2cc(OC)c(OC)cc12 [Compound 10]
- Top1 cleavage (Human recombinant Top1 [3]): +++++
- GI50 [4, 7]: 55 to 87 nM
- GI50 (lung HOP-62): 0.02 µM
- GI50 (colon HCT-116): 0.03 µM
- GI50 (CNS SF-539): 0.02 µM
- GI50 (melanoma UACC-62): 0.02 µM
- GI50 (ovarian OVACAR-3): 0.03 µM
- GI50 (renal SN12C): 0.02 µM
- GI50 (prostate DU-145): 0.02 µM
- GI50 (breast MCF7): 0.02 µM

Compound: COc1cc2c(cc1O)C(=O)c1c-2n(CCCn2ccnc2)c(=O)c2cc([N+](=O)[O-])ccc12 [Compound 23, 6-(3-(1H-Imidazol-1-yl)propyl)-9-hydroxy-8-methoxy-3-nitro-5H-indeno[1,2-c]isoquinoline-5,11(6H)-dione Hydrobromide]
- GI50 [2, 6]: 16 to 21 nM

Compound: COc1cc2c(cc1O)C(=O)c1c-2n(CCCn2ccnc2)c(=O)c2cc(OC)c(OC)cc12 [Compound 11]
- GI50 [4, 7]: 55 to 87 nM
- GI50 (lung HOP-62): < 0.01 µM
- GI50 (colon HCT-116): < 0.01 µM
- GI50 (CNS SF-539): < 0.01 µM
- GI50 (melanoma UACC-62): < 0.01 µM
- GI50 (ovarian OVACAR-3): 0.02 µM
- GI50 (renal SN12C): < 0.01 µM
- GI50 (prostate DU-145): < 0.01 µM
- GI50 (breast MCF7): < 0.01 µM

Compound: COc1cc2c(cc1O)-c1c(c3ccc([N+](=O)[O-])cc3c(=O)n1CCCN1CCOCC1)C2=O [Compound 32, 8-Hydroxy-9-methoxy-6-(3-morpholinopropyl)-3-nitro-5H-indeno[1,2-c]isoquinoline-5,11(6H)-dione Hydrobromide]
- GI50 [2, 5]: 200 nM

Compound: COc1ccc2c(c1)C(=O)c1c-2n(CCCN)c(=O)c2cc([N+](=O)[O-])ccc12 [Compound 5]
- Top1 cleavage (Human recombinant Top1 [3]): +++++
- GI50 (lung HOP-62): < 0.01 µM
- GI50 (colon HCT-116): < 0.01 µM
- GI50 (CNS SF-539): < 0.01 µM
- GI50 (melanoma UACC-62): < 0.01 µM
- GI50 (renal SN12C): < 0.01 µM

Compound: COc1cc2c(cc1O)-c1c(c3cc(OC)c(OC)cc3c(=O)n1CCCn1ccnc1)C2=O [Compound 9]
- Top1 cleavage (Human recombinant Top1 [3]): ++(+)
- GI50 ([4]; read-out: MGM, average GI50 across 60 cell lines): 42000 ± 7000 nM
- GI50 (lung HOP-62): > 100 µM
- GI50 (colon HCT-116): > 100 µM
- GI50 (melanoma UACC-62): 0.33 µM
- GI50 (ovarian OVACAR-3): > 100 µM
- GI50 (prostate DU-145): > 100 µM
- GI50 (breast MCF7): 0.05 µM

Compound: COc1cccc2c1-c1c(c3ccc([N+](=O)[O-])cc3c(=O)n1CCCN)C2=O [Compound 4]
- Top1 cleavage (Human recombinant Top1 [3]): ++++
- GI50 (lung HOP-62): 1.1 µM
- GI50 (melanoma UACC-62): 2.3 µM
- GI50 (ovarian OVACAR-3): 2.3 µM
- GI50 (prostate DU-145): 1.1 µM

Continued, in another order:

- Top1 cleavage (Human recombinant Top1 [1]): ++ (50–75% activity)
Compound: O=C1c2cccc(O)c2-c2c1c1ccc([N+](=O)[O-])cc1c(=O)n2CCCN1CCOCC1 [Compound 43, 7-Hydroxy-6-(3-morpholinopropyl)-3-nitro-5H-indeno[1,2-c]-isoquinoline-5,11(6H)-dione]

- TDP1 inhibitory activity (in words) (recombinant TDP1): TDP1 inhibitors
- IC50 (recombinant TDP1): 1000 to 12000 nM
Compound: Br.NCCCn1c2c(c3ccc([N+](=O)[O-])cc3c1=O)C(=O)c1ccc(O)cc1-2 [Compound 63, 6-(3-Aminopropyl)-8-hydroxy-3-nitro-5H-indeno[1,2-c]-isoquinoline-5,11(6H)-dione Hydrobromide]
- GI50 [2, 5]: 410 ± 1000 nM
- GI50 [2, 6]: 56 to 407 nM

- Top1 cleavage (Human recombinant Top1 [1]): ++ (50–75% activity)
- TDP1 inhibitory activity (in words) (recombinant TDP1): TDP1 inhibitors
- IC50 (recombinant TDP1): 12000 to 37000 nM
Compound: Cl.NCCCn1c2c(c3ccc([N+](=O)[O-])cc3c1=O)C(=O)c1cccc(O)c1-2 [Compound 45, 6-(3-Aminopropyl)-7-hydroxy-3-nitro-5H-indeno[1,2-c]-isoquinoline-5,11(6H)-dione Hydrochloride]

- TDP1 inhibitory activity (in words) (recombinant TDP1): TDP1 inhibitors
- IC50 (recombinant TDP1): 12000 to 37000 nM
Compound: Br.COc1cc2c(cc1O)-c1c(c3ccc([N+](=O)[O-])cc3c(=O)n1CCCN)C2=O [Compound 36, 6-(3-Aminopropyl)-8-hydroxy-9-methoxy-3-nitro-5H-indeno[1,2-c]isoquinoline-5,11(6H)-dione Hydrobromide]

- Top1 cleavage (Human recombinant Top1 [1]): ++(+)
- IC50 (recombinant TDP1): 12000 to 37000 nM
Compound: Br.COc1cc2c(cc1O)-c1c(c3ccc([N+](=O)[O-])cc3c(=O)n1CCCn1ccnc1)C2=O [Compound 34, 6-(3-(1H-Imidazol-1-yl)propyl)-8-hydroxy-9-methoxy-3-nitro-5H-indeno[1,2-c]isoquinoline-5,11(6H)-dione Hydrobromide]
- GI50 [2, 5]: 740 nM

- TDP1 inhibitory activity (in words) (recombinant TDP1): TDP1 inhibitors
- IC50 (recombinant TDP1): 12000 to 37000 nM
Compound: Br.COc1cc2c(cc1O)C(=O)c1c-2n(CCCN)c(=O)c2cc([N+](=O)[O-])ccc12 [Compound 25, 6-(3-Aminopropyl)-9-hydroxy-8-methoxy-3-nitro-5H-indeno[1,2-c]isoquinoline-5,11(6H)-dione Hydrobromide]
- GI50 [2, 6]: 16 to 21 nM

- TDP1 inhibitory activity (in words) (recombinant TDP1): TDP1 inhibitors
- IC50 (recombinant TDP1): 12000 to 37000 nM
Compound: Br.NCCCn1c2c(c3ccc([N+](=O)[O-])cc3c1=O)C(=O)c1c(O)cccc1-2 [Compound 64, 6-(3-Amino-propyl)-10-hydroxy-3-nitro-5H-indeno[1,2-c]isoquinoline-5,11(6H)-dione Hydrobromide]
- GI50 [2, 5]: 2000 nM
- GI50 [2, 6]: 234 to 3550 nM

- IC50 (recombinant TDP1): 1000 to 12000 nM
Compound: O=C1c2ccccc2-c2c1c1ccccc1c(=O)n2CCCNCCCNCCCn1c2c(c3ccccc3c1=O)C(=O)c1ccccc1-2 [Compound 72]

- Top1 cleavage (Human recombinant Top1 [1]): +++ (75–95% activity)
Compound: O=C1c2cccc(O)c2-c2c1c1ccc([N+](=O)[O-])cc1c(=O)n2CCCn1ccnc1 [Compound 44, 6-(3-(1H-Imidazol-1-yl)propyl)-7-hydroxy-3-nitro-5H-indeno[1,2-c]isoquinoline-5,11(6H)-dione]

- Top1 cleavage (Human recombinant Top1 [1]): ++++
- TDP1 inhibitory activity (in words) (recombinant TDP1): TDP1 inhibitors
- IC50 (recombinant TDP1): 37000 to 111000 nM
Compound: Br.NCCCn1c2c(c3ccc([N+](=O)[O-])cc3c1=O)C(=O)c1cc(O)ccc1-2 [Compound 71, 6-(3-Aminopropyl)-9-hydroxy-3-nitro-5H-indeno[1,2-c]-isoquinoline-5,11(6H)-dione Hydrobromide]
- GI50 [2, 5]: 120 nM

- Top1 cleavage (Human recombinant Top1 [1]): +++++
Compound: Br.O=C1c2cc(O)ccc2-c2c1c1ccc([N+](=O)[O-])cc1c(=O)n2CCCN1CCOCC1 [Compound 69, 9-Hydroxy-6-(3-morpholinopropyl)-3-nitro-5H-indeno[1,2-c]-isoquinoline-5,11(6H)-dione Hydrobromide]

- Top1 cleavage (Human recombinant Top1 [1]): ++++
Compound: Br.O=C1c2ccc(O)cc2-c2c1c1ccc([N+](=O)[O-])cc1c(=O)n2CCCN1CCOCC1 [Compound 55, 8-(Hydroxy)-6-(3-morpholinopropyl)-3-nitro-5H-indeno[1,2-c]-isoquinoline-5,11(6H)-dione]
- GI50 [2, 6]: 56 to 407 nM
